# Assay outcomes as filed in PubChem BioAssay.
# An excerpt weighted towards active compounds, which were near 3.7% of everything screened.
# KCNK3 inh: human KCNK3 channel inhibition, primary screen. O14649. CHO-KCNK3 thallium flux, FluxOR fluorescence; stronger effect = lower value. B-score at 10 µM. 340,000 compounds, 0.84% hits. AID 602410;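 active = B-score under library mean minus 4 SD, starting fluorescence ratio at most library mean plus 5 SD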;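 also: more negative B-score means stronger inhibition of thallium flux through KCNK3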
# KCNQ1 block: human KCNQ1 channel inhibition. AID 2642. 310,000 compounds, 1.3% hits. CHO-K1 KCNQ1, FluxOR thallium flux fluorescence; stronger effect = higher value. B-score at 10 µM;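 active = compounds whose thallium flux B-score, printed positive for inhibition, exceeds three library SD while starting fluorescence stays within three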;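 also: channel opened by potassium depolarization with thallium stimulus after 20 min compound exposure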
# Kir21 block: Kir2.1 (mouse) channel inhibition | 310,000 compounds, 0.85% hits | B-score at 10 µM | P35561 | HEK293-Kir2.1, FluxOR thallium flux fluorescence; stronger effect = lower value;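 active = fluorescence ratio B-score at or below minus 3 SD of library scores, with starting-brightness B-score within 2 SD, cut at about -4.2 in these data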;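 also: channel flux triggered by added potassium and thallium sulfate stimulus; B-score of peak minus minimum fluorescence over baseline after thallium stimulus; more negative B-score means stronger Kir2.1 block with less thallium influx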
# KCNK9 inh: human KCNK9 channel inhibition; Q9NPC2; HEK293 KCNK9, FluxOR thallium flux fluorescence; stronger effect = lower value; B-score at 10 µM; 310,000 compounds, 1.2% hits; AID 488922;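 active = ratio B-score over 3 SD below the library mean, with starting fluorescence within 5 SD of its mean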;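 also: negative B-score means less thallium flux so channel inhibition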
# KCNQ1 act: potentiators or activators of human KCNQ1 potassium channel | P51787 | CHO-K1 KCNQ1, thallium flux FluxOR fluorescence; stronger effect = higher value | B-score at 10 µM | 310,000 compounds, 0.35% hits | AID 2648;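 active = fluorescence ratio B-score, a plate-corrected score, at least three library SD, with initial intensity B-score within 5 SD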
#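 Schedule – 37 °C overnight plating, 90-min dark dye load, 20-min compound pretreatment · System – stable KCNQ1 CHO-K1 line · Probe or stimulus – thallium- and potassium-containing depolarizing buffer · Measured by – kinetic FluxOR fluorescence, 10 s baseline plus 110 s post-stimulus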
# hERG protect: hERG (human) protection from proarrhythmic block. Q12809. CHO-hERG, FluxOR thallium flux, dofetilide IC70 present. activation (rescue from dofetilide block), less the hit threshold, % at 10 µM. 310,000 compounds, 0.51% hits. AID 1511;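 active = activation above the mean of controls blocked by dofetilide plus 5 SD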;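 also: thallium influx through hERG after potassium depolarization seen as dye fluorescence rise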
# The depositor's hits bear a star; i = inactive; x = not tested or not shown.
SMILES,KCNK3 inh,KCNQ1 block,Kir21 block,KCNK9 inh,KCNQ1 act,hERG protect
Cn1c(CNc2cccc(Cl)c2)nnc1SCC(=O)OC1CCCCC1,i,i,-4.2*,i,i,-11
COc1ccccc1NS(=O)(=O)c1ccc2c(c1)CCN2C(=O)CCC(=O)O,i,i,-0.25,i,i,-2
NNc1nc2cc3c(cc2s1)OCCO3,i,i,1.8,i,i,-6
CCN(Cc1ccccc1)C(=O)c1oc2ccc(C)cc2c1C,i,i,0.13,i,i,5.0*
O=C(CC(=O)c1ccccc1[N+](=O)[O-])c1ccccc1,x,i,-0.55,i,i,-3
CCOc1ccccc1N1CCN(C(=O)c2cc(-c3cc(OC)ccc3OC)nc3ccccc23)CC1,i,6*,-1,i,i,-19
N#CC1=C(SCC(=O)NC23CC4CC(CC(C4)C2)C3)NC(=O)C(C#N)C12CCCCC2 (stereo unspecified),i,10*,0.47,i,i,-9
Cc1cc(C)c(OCC(=O)Nc2cccc(NC(=O)c3ccco3)c2)c(Br)c1,i,i,-0.15,-7.9*,i,-10
CN(CC(=O)Nc1cccc(F)c1)C(=O)CC1CC2CCC1C2 (stereo unspecified),i,i,0,i,i,-7
Cc1ccc(-n2c(C)cc(C3=NNC(=NC4CC4)SC3)c2C)cc1C,i,7*,-2.1,i,i,-24
O=C(Nc1ccc(CN2CCOCC2)cc1)c1ccc(-c2cccc(Cl)c2)o1,i,i,-1.3,i,i,-30
CCOc1ccc(N2C(=O)CC(NCC#N)C2=O)cc1 (stereo unspecified),i,i,1.3,i,i,-8
Cc1noc(C)c1CN(C(=S)NC(C)C)c1ccccc1,i,i,-6.5*,i,i,-11
Cc1ccc(NC(=O)C(C)OC(=O)Cc2c[nH]c3ccccc23)cc1 (stereo unspecified),i,i,-6.6*,i,i,-8
C[C@H](CO)N1C[C@H](C)[C@@H](CN(C)Cc2ccc(Cl)c(Cl)c2)Oc2c(NS(=O)(=O)c3cn(C)cn3)cccc2C1=O,i,x,x,x,x,x
CN(Cc1ccco1)C(=O)CSc1nc(C2CC2)n(-c2ccccc2)n1,i,x,x,x,x,x
COc1ccccc1Cn1c(/C=C/c2ccccc2)nc2ccccc21,i,i,1.1,-7*,i,-7
CC(C)(c1ccccc1)c1ccc(OCC(O)CNC2CCN(Cc3ccccc3)CC2)cc1 (stereo unspecified),i,8*,-4.9*,-7.5*,i,-30
COc1cc(NC(=O)C2CSC3(C)CCC(=O)N23)c(OC)cc1Cl (stereo unspecified),i,i,-1,i,i,-16
COc1ccc(/C=N/Nc2cc(C)nc3ccccc23)cc1,i,i,-6.6*,i,i,-17
O=C(C1CCN(S(=O)(=O)c2ccc(Cl)cc2)CC1)N1CCN(c2ccccn2)CC1,i,x,x,x,x,x
O=S(=O)(c1ccc2c(c1)OCCO2)N1CCN(c2ncnc3sccc23)CC1,i,6*,1.4,i,i,-14
CCN(CC)CCCCN1c2ccccc2Sc2ccccc21,i,i,-5.8*,i,i,-14
CCN(CC)C(=O)COc1ccc2oc(C)c(C(=O)OC(C)C)c2c1,i,i,-4.2*,i,i,-19
COC(=O)Cc1csc(Nc2ccccc2)n1,i,i,0.01,i,i,-3
SMILES,KCNK3 inh,KCNQ1 block,Kir21 block,KCNK9 inh,KCNQ1 act,hERG protect
COc1cccc(CNc2ccc(C)c(Cl)c2)c1,i,i,1.4,i,i,-4
CN1CCN(C(=S)NC(=O)c2cccc([N+](=O)[O-])c2)CC1,i,i,-0.69,i,i,-4
Nc1ccc(-c2nc3ncccc3o2)cc1,i,i,-1.3,i,i,2
O=c1nc(/C=C/c2ccc(-c3ccc(F)cc3)o2)cc(C(F)(F)F)[nH]1,x,11*,-12,i,i,-27
COc1ccc(S(=O)(=O)N2CCCCCC2)cc1C(=O)NCCc1ccccc1,i,x,x,x,x,x
O=[N+]([O-])c1ccccc1OCC(O)CN1CCN(CC(O)COc2ccccc2[N+](=O)[O-])CC1 (stereo unspecified),i,11*,-0.43,i,i,-4
Cc1ccc(S(=O)(=O)N2CCOCC2)cc1NC(=O)COc1cccc(Oc2ccccc2)c1,i,6*,-0.74,i,i,-12
OCC[C@H]1C[C@@H](O)[C@H](O)[C@@]2(CCc3ccccc3O2)O1,i,x,x,x,x,x
CC(=O)c1cccc(CN2CCc3ccc(NC(=O)C4CCCO4)cc3C2)c1 (stereo unspecified),i,i,0.34,i,i,-5
COc1ccc(S(=O)(=O)Nc2cc(C)ccc2OC)cc1C,i,i,-7*,i,i,-2
CCOc1cnn(-c2cc(Oc3ccc(C)cc3)ncn2)c(=O)c1Cl,i,i,0.22,i,i,-8
O=C(COC(=O)CCc1nc2ccccc2c(=O)[nH]1)Nc1ccc2c(c1)OCO2,i,i,-0.03,i,i,-10
COc1cc([C@@H]2c3cc4c(cc3[C@@H](NC3CCN(Cc5ccccc5)CC3)[C@H]3COC(=O)[C@H]23)OCO4)cc(OC)c1O,x,i,0.17,i,i,-8
COc1ccc(Br)cc1C(=O)NC(=S)Nc1c(C)n(C)n(-c2ccccc2)c1=O,i,i,0.84,i,i,4.8*
CCOC(=O)c1c(NC(=O)CN2CCN(C(=O)c3ccco3)CC2)sc2c1CCCC2,i,i,-0.42,i,14*,29*
COc1ccc(C(=O)NC(=S)NNC(=O)c2cccc(C)c2)cc1,i,i,1.7,i,62*,-5
CCOc1ccc(C(=O)Nc2ccc(N3CCN(C(C)=O)CC3)cc2)cc1[N+](=O)[O-],i,i,1.4,i,i,-8
O=C1CCC(=O)N1OCCOc1ccc(Cl)c2ccccc12,i,6*,-0.63,i,i,-14
Cc1ccc2oc(C(=O)N3CCN(CCO)CC3)c(C)c2c1,i,i,-0.04,i,9*,8.5*
CC(=O)Nc1cccc(NC(=O)c2cccc(OCc3ccccc3)c2)c1,i,i,0.04,i,i,-9
COc1ccc(C(=O)C2CCCN(Cc3cc(C)c(O)c(C)c3)C2)c(OC)c1 (stereo unspecified),i,i,-1.5,i,i,-6
